Results from publication PMC11661456 (Science Advances, 2024).
“Also recorded” adds a separate entry of the source.

Columns and labels:
AbBioC = molecular target: T1, AbBioC (Acinetobacter baumannii, UniProt A0A1E3M3A7); test: Isothermal titration calorimetry of ligand binding to AbBioC; set-up: species or system A. baumannii; conditions: for binding stoichiometry (N): ITC, single binding site model, mean ± SD (n = 3)
T1 sequence (A0A1E3M3A7 1-249): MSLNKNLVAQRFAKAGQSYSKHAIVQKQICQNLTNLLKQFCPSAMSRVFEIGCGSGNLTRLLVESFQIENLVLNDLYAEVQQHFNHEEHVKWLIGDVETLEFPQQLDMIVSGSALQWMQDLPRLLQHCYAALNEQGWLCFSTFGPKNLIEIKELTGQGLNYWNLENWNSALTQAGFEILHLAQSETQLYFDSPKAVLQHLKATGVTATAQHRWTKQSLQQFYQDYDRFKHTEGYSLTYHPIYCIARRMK
Outline: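 His6-SUMO-tagged AbBioC, Ni-NTA purified. ITC at 25°C in 20 mM tris (pH 8.0), 300 mM NaCl. AbBioC (20 μM) in cell, titrated with SAM or test compound (200 μM) in 20 injections: 0.4 μl first, then 2.0 μl every 120 s. Data fitted to single-site model; N and Kd given as mean ± SD of three replicates.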

AbBioC methyltransferase = molecular target: T2, AbBioC methyltransferase (Acinetobacter baumannii, UniProt A0A1E3M3A7); type: biochemical, A. baumannii
T2 sequence (A0A1E3M3A7 1-249): T1 sequence (A0A1E3M3A7 1-249)

[1] = system: bioC-expressing bacterium; test: Effect of free SIN on viability of bioC-expressing bacterium; type: cell-based; conditions: free (not nanoparticle-loaded) SIN
BcBioC = conditions: in vitro; cited from earlier work
[2] = system: mcr-1–harboring K. pneumoniae; test: Bacterial lysis assay, mcr-1-harboring K. pneumoniae; type: cell-based; conditions: colistin 8 μg/ml; MCR-1-expressing K. pneumoniae ΔbioC (FYJ6186)
A. baumannii = test: Colistin E-test; type: cell-based
K. pneumoniae = test: Colistin E-test; type: cell-based; conditions: ATCC 43816 upon MCR-1 expression
[3] = system: mcr-1–expressing A. baumannii; test: Bacterial lysis assay, mcr-1-expressing A. baumannii; type: cell-based
Outline: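 mcr-1–bearing A. baumannii and its ΔbioC mutant washed three times in biotin-free PBS, then seeded at 2 × 10^8 CFU/ml into 2 ml PBS with or without colistin (8 μg/ml). PBS-only groups served as untreated controls. Positive control arms used a reference inhibitor (4 μg/ml) alone, colistin (8 μg/ml) alone, or both together.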

| Molecule | Kd (AbBioC) [µM] | binding stoichiometry (N) (AbBioC) | binding affinity of SIN compared with SAM (fold, Kd) (AbBioC; ITC Kd of SIN versus the physiological ligand SAM) | Ki (AbBioC methyltransferase) [µM] | effect on the ability of AbBioC to initiate biotin synthesis (AbBioC methyltransferase; DTB/biotin bioassay, in vitro reconstituted system) | ability of free SIN to diminish bacterial viability [1] | inactivation of BcBioC enzyme (BcBioC) | bacterial killing by colistin of the ΔbioC mutant [2] | colistin MIC (E-test) (A. baumannii; AB18PR065 + mcr-4.3, 0.2% glu M9) [µg/mL] | colistin MIC (E-test) (A. baumannii; ATCC 17978 + plasmid-borne mcr-1, LB) [µg/mL] | colistin MIC (E-test) (A. baumannii; ATCC 17978 without mcr-1, LB) [µg/mL] | colistin MIC (E-test) (K. pneumoniae) [µg/mL] | bacterial lysis / viability ([3]; colistin 8 μg/ml alone, FYJ6179 in PBS, 20 hours) | bacterial killing by colistin of the ΔbioC mutant ([3]; colistin 8 μg/ml, mcr-1–expressing A. baumannii ΔbioC (FYJ6181)) |
| --- | --- | --- | --- | --- | --- | --- | --- | --- | --- | --- | --- | --- | --- | --- |
| C[S+](CC[C@H](N)C(=O)[O-])C[C@H]1O[C@@H](n2cnc3c(N)ncnc32)[C@H](O)[C@@H]1O (stereo partly drawn) [SAM, S-adenosyl-L-methionine] | 2.57 ± 0.75 | 0.95 ± 0.13 | – | – | – | – | – | – | – | – | – | – | – | – |
| Nc1ncnc2c1ncn2[C@@H]1O[C@H](C[C@@H](N)CC[C@H](N)C(=O)O)[C@@H](O)[C@H]1O [SIN, sinefungin] | 0.808 ± 0.135 | 1.180 ± 0.008 | around threefold | ~0.37 | efficiently interferes; also recorded: effectively kills AbBioC | inability | efficiently inactivate | – | – | – | – | – | – | – |
| colistin | – | – | – | – | – | – | – | fails to render the K. pneumoniae ΔbioC mutant insusceptible | 8.0 | 4.0 | 0.5 | 32 | neither MAC13772 inhibitor (4 μg/ml) nor colistin (8 μg/ml) lysed bacterial cells | resensitize; also recorded: vulnerability |
